Laboratory results reported in ChEMBL document CHEMBL1781959, “Synthesis and in vitro antitumor activity of substituted quinazoline and quinoxaline derivatives: search for anticancer agent” (Eur J Med Chem, 2011).

Assays:
[1] = tested on: KM12; assay: Cytotoxicity against human KM12 cells after 48 hrs by SRB assay; assay type: cell-based; conditions: km12, 48 h
Summary of the method: (§1)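 NCI-60 five-dose screen in RPMI 1640 with 5% FBS and 2 mM L-glutamine; 5000–40,000 cells/well, 24 h pre-incubation. DMSO stocks diluted to 0.01, 0.1, 1, 10 and 100 μM final; 48 h at 37 °C, 5% CO2. Fixed with TCA (10% final adherent, 16% suspension), stained with 0.4% SRB, A515. GI50, TGI and LC50 taken from time-zero, control and test absorbances.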

[2] = tested on: NCI-H460; assay: Growth inhibition of human NCI-H460 cells after 48 hrs by SRB assay; assay type: functional; conditions: NCI-H460, 48 h
Summary of the method: (§2)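 NCI 60-panel five-dose assay at 0.01, 0.1, 1, 10 and 100 μM. Cells in RPMI 1640 with 5% FBS and 2 mM L-glutamine, preincubated 24 h, with time-zero plates TCA-fixed. Drug exposure 48 h at 37 °C. Read by SRB staining at 515 nm. GI50 is the concentration where [(Ti−Tz)/(C−Tz)]×100 = 50, taken from log concentration versus % growth curves.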

[3] = tested on: NCI-H23; assay: Cytotoxicity against human NCI-H23 cells after 48 hrs by SRB assay; assay type: cell-based; conditions: nci-h23, 48 h; summary of the method: as §1
[4] = tested on: 786-0; assay: Growth inhibition of human 786-0 cells after 48 hrs by SRB assay; assay type: functional; conditions: 786-0, 48 h; summary of the method: as §2
[5] = tested on: M14; assay: Growth inhibition of human M14 cells after 48 hrs by SRB assay; assay type: functional; conditions: M14, 48 h; summary of the method: as §2
[6] = tested on: UO-31; assay: Cytotoxicity against human UO31 cells after 48 hrs by SRB assay; assay type: cell-based; conditions: uo-31, 48 h
Summary of the method: (§3)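 NCI-60 five-dose screen. Cells grown in RPMI 1640 with 5% FBS and 2 mM L-glutamine and pre-incubated 24 h; a time-zero plate is TCA-fixed. Drug added at 0.01, 0.1, 1, 10 and 100 µM (DMSO stock) for 48 h at 37 °C, 5% CO2. Fixed with cold TCA (10% final for adherent, 16% for suspension cells), stained with 0.4% SRB, A515. GI50, TGI and LC50 taken from dose-response curves.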

[7] = tested on: SF-539; assay: Cytotoxicity against human SF539 cells after 48 hrs by SRB assay; assay type: cell-based; conditions: sf-539, 48 h; summary of the method: as §1
[8] = tested on: SK-MEL-5; assay: Cytotoxicity against human SK-MEL-5 cells after 48 hrs by SRB assay; assay type: cell-based; conditions: sk-mel-5, 48 h; summary of the method: as §1
[9] = tested on: NCI-H322M; assay: Growth inhibition of human NCI-H322M cells after 48 hrs by SRB assay; assay type: functional; summary of the method: as §2
[10] = tested on: MDA-MB-231; assay: Cytotoxicity against human MDA-MB-231 cells after 48 hrs by SRB assay; assay type: cell-based; conditions: mda-mb-231, 48 h; summary of the method: as §1
[11] = tested on: SK-MEL-28; assay: Cytotoxicity against human SK-MEL-28 cells after 48 hrs by SRB assay; assay type: cell-based; conditions: sk-mel-28, 48 h; summary of the method: as §1
[12] = tested on: HCT-116; assay: Cytotoxicity against human HCT116 cells after 48 hrs by SRB assay; assay type: cell-based; conditions: hct-116, 48 h; summary of the method: as §1
[13] = tested on: SF-268; assay: Growth inhibition of human SF268 cells after 48 hrs by SRB assay; assay type: functional; conditions: SF-268, 48 h; summary of the method: as §2
[14] = tested on: K562; assay: Cytotoxicity against human K562 cells after 48 hrs by SRB assay; assay type: cell-based; conditions: k562, 48 h; summary of the method: as §1
[15] = tested on: OVCAR-5; assay: Growth inhibition of human OVCAR5 cells after 48 hrs by SRB assay; assay type: functional; conditions: OVCAR-5, 48 h; summary of the method: as §2
[16] = tested on: HL-60(TB); assay: Growth inhibition of human HL-60(TB) cells after 48 hrs by SRB assay; assay type: functional; conditions: HL-60, 48 h
[17] = tested on: PC-3; assay: Growth inhibition of human PC3 cells after 48 hrs by SRB assay; assay type: functional; conditions: PC-3, 48 h; summary of the method: as §2
[18] = tested on: MOLT-4; assay: Growth inhibition of human MOLT4 cells after 48 hrs by SRB assay; assay type: functional; conditions: MOLT-4, 48 h; summary of the method: as §2
[19] = tested on: ACHN; assay: Growth inhibition of human ACHN cells after 48 hrs by SRB assay; assay type: functional; summary of the method: as §2
[20] = tested on: KM12; assay: Growth inhibition of human KM12 cells after 48 hrs by SRB assay; assay type: functional; conditions: KM12, 48 h; summary of the method: as §2
[21] = tested on: OVCAR-4; assay: Cytotoxicity against human OVCAR4 cells after 48 hrs by SRB assay; assay type: cell-based; conditions: ovcar-4, 48 h; summary of the method: as §1
[22] = tested on: T47D; assay: Cytotoxicity against human T47D cells after 48 hrs by SRB assay; assay type: cell-based; summary of the method: as §3
[23] = tested on: NCI-H226; assay: Cytotoxicity against human NCI-H226 cells after 48 hrs by SRB assay; assay type: cell-based; conditions: nci-h226, 48 h; summary of the method: as §1
[24] = tested on: NCI/ADR-RES; assay: Cytotoxicity against human NCI/ADR-RES cells after 48 hrs by SRB assay; assay type: cell-based; summary of the method: as §1
[25] = tested on: PC-3; assay: Cytotoxicity against human PC3 cells after 48 hrs by SRB assay; assay type: cell-based; conditions: pc-3, 48 h; summary of the method: as §1
[26] = tested on: DU-145; assay: Cytotoxicity against human DU145 cells after 48 hrs by SRB assay; assay type: cell-based; conditions: du-145, 48 h; summary of the method: as §1
[27] = tested on: HT-29; assay: Growth inhibition of human HT-29 cells after 48 hrs by SRB assay; assay type: functional; conditions: HT-29, 48 h; summary of the method: as §2
[28] = tested on: LOX IMVI; assay: Cytotoxicity against human LOXIMVI cells after 48 hrs by SRB assay; assay type: cell-based; summary of the method: as §1
[29] = tested on: OVCAR-8; assay: Growth inhibition of human OVCAR8 cells after 48 hrs by SRB assay; assay type: functional; conditions: OVCAR-8, 48 h; summary of the method: as §2
[30] = tested on: HCC 2998; assay: Growth inhibition of human HCC2998 cells after 48 hrs by SRB assay; assay type: functional; conditions: HCC 2998, 48 h; summary of the method: as §2
[31] = tested on: MDA-MB-468; assay: Cytotoxicity against human MDA-MB-468 cells after 48 hrs by SRB assay; assay type: cell-based; conditions: mda-mb-468, 48 h; summary of the method: as §1
[32] = tested on: HOP-62; assay: Cytotoxicity against human HOP62 cells after 48 hrs by SRB assay; assay type: cell-based; conditions: hop-62, 48 h; summary of the method: as §1
[33] = tested on: OVCAR-3; assay: Cytotoxicity against human OVCAR3 cells after 48 hrs by SRB assay; assay type: cell-based; conditions: ovcar-3, 48 h; summary of the method: as §1
[34] = tested on: 786-0; assay: Cytotoxicity against human 786-0 cells after 48 hrs by SRB assay; assay type: cell-based; conditions: 786-0, 48 h; summary of the method: as §1
[35] = tested on: RXF 393; assay: Growth inhibition of human RXF393 cells after 48 hrs by SRB assay; assay type: functional; conditions: RXF 393, 48 h; summary of the method: as §2
[36] = tested on: BT-549; assay: Growth inhibition of human BT549 cells after 48 hrs by SRB assay; assay type: functional; conditions: BT-549, 48 h; summary of the method: as §2
[37] = tested on: SK-OV-3; assay: Cytotoxicity against human SKOV3 cells after 48 hrs by SRB assay; assay type: cell-based; conditions: sk-ov-3, 48 h; summary of the method: as §1
[38] = tested on: HCT-116; assay: Growth inhibition of human HCT116 cells after 48 hrs by SRB assay; assay type: functional; conditions: HCT-116, 48 h; summary of the method: as §2

## O=c1c2ccccc2nc(-c2ccco2)n1/N=C/c1ccccc1Cl
[1]
  LC50: > 100 µM
[2]
  GI50: 3.45 µM
  TGI: 8.41 µM
[3]
  LC50: > 100 µM
[4]
  GI50: 3.94 µM
  TGI: 14.9 µM
[5]
  GI50: 10.8 µM
  TGI: > 100 µM
[6]
  LC50: > 100 µM
[7]
  LC50: > 100 µM
[8]
  LC50: > 100 µM
[9]
  GI50: 4.11 µM
  TGI: 76.9 µM
[10]
  LC50: > 100 µM
[11]
  LC50: > 100 µM
[12]
  LC50: > 100 µM
[13]
  GI50: 6.84 µM
  TGI: > 100 µM
[14]
  LC50: > 100 µM
[15]
  GI50: 5.12 µM
  TGI: > 100 µM
[16]
  GI50: 23.8 µM
  TGI: > 100 µM
[17]
  GI50: 8.23 µM
  TGI: > 100 µM
[18]
  GI50: > 100 µM
  TGI: > 100 µM
[19]
  GI50: 3.12 µM
  TGI: > 100 µM
[20]
  GI50: 3.65 µM
  TGI: 25.4 µM
[21]
  LC50: > 100 µM
[22]
  LC50: > 100 µM
[23]
  LC50: > 100 µM
[24]
  LC50: 52.7 µM
[25]
  LC50: > 100 µM
[26]
  LC50: > 100 µM
[27]
  GI50: 3.42 µM
  TGI: > 100 µM
[28]
  LC50: > 100 µM
[29]
  GI50: 3.98 µM
  TGI: 25.8 µM
[30]
  GI50: 5.68 µM
  TGI: > 100 µM
[31]
  LC50: > 100 µM
[32]
  LC50: > 100 µM
[33]
  LC50: > 100 µM
[34]
  LC50: > 100 µM
[35]
  GI50: 11.6 µM
  TGI: 42.6 µM
[36]
  GI50: 2920 nM
  TGI: 6.8 µM
[37]
  LC50: > 100 µM
[38]
  GI50: 3.32 µM
  TGI: 23.6 µM
